Test results: ChEMBL document CHEMBL1134513, “Synthesis and activities of pyoverdin-quinolone adducts: a prospective approach to a specific Therapy against Pseudomonas aeruginosa” (2001)
Converted amounts (≈) assume the structure as drawn.

Legend:
[1] = tested on: Pseudomonas aeruginosa; assay: Minimum inhibitory concentration against Pseudomonas aeruginosa IAI, measured in Muller-Hinton (MH) solid media; assay type: functional
[2] = tested on: Pseudomonas aeruginosa; assay: Minimum inhibitory concentration against Pseudomonas aeruginosa IAI measured in succinate (SC) liquid media; assay type: functional
[3] = tested on: Pseudomonas aeruginosa; assay: Minimum inhibitory concentration against Pseudomonas aeruginosa IAI measured in succinate (SC) solid media; assay type: functional
[4] = tested on: Pseudomonas aeruginosa; assay: Minimum inhibitory concentration against Pseudomonas aeruginosa K690, measured in succinate (SC) solid media; assay type: functional
[5] = tested on: Pseudomonas aeruginosa; assay: Minimum inhibitory concentration against Pseudomonas aeruginosa ATCC 15692 measured in Muller-Hinton (MH) liquid media; assay type: functional
Method in brief: (§1)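 Broth microdilution in Müller-Hinton medium, highest final concentration generally 64 µg/mL, final inoculum 10^6 cells/mL, 18 h at 37 °C. […] Adducts expressed as µg/mL quinolone equivalents.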

[6] = tested on: Pseudomonas aeruginosa; assay: Minimum inhibitory concentration against Pseudomonas aeruginosa ATCC 15692 measured in Muller-Hinton (MH) solid media; assay type: functional
[7] = tested on: Pseudomonas aeruginosa; assay: Minimum inhibitory concentration against Pseudomonas aeruginosa ATCC 15692 measured in succinate (SC) liquid media; assay type: functional
[8] = tested on: Pseudomonas aeruginosa; assay: Minimum inhibitory concentration against Pseudomonas aeruginosa ATCC 27853 measured in Muller-Hinton (MH) liquid media; assay type: functional
[9] = tested on: Pseudomonas aeruginosa; assay: Minimum inhibitory concentration against Pseudomonas aeruginosa ATCC 27853 measured in Muller-Hinton (MH) solid media; assay type: functional
[10] = tested on: Pseudomonas aeruginosa; assay: Minimum inhibitory concentration against Pseudomonas aeruginosa ATCC 27853 measured in succinate (SC) liquid media; assay type: functional
[11] = tested on: Pseudomonas aeruginosa; assay: Minimum inhibitory concentration against Pseudomonas aeruginosa ATCC 27853 measured in succinate (SC) solid media; assay type: functional
[12] = tested on: Pseudomonas aeruginosa; assay: Minimum inhibitory concentration against Pseudomonas aeruginosa K690, measured in Muller-Hinton (MH) solid media; assay type: functional
[13] = tested on: Pseudomonas aeruginosa; assay: Minimum inhibitory concentration against Pseudomonas aeruginosa IAI, measured in Muller-Hinton (MH) liquid media; assay type: functional; method in brief: as §1
[14] = tested on: Pseudomonas aeruginosa; assay: Minimum inhibitory concentration against Pseudomonas aeruginosa ATCC 15692 measured in succinate (SC) solid media; assay type: functional
[15] = Minimum effective dose required for the inhibition of Escherichia coli gyrase

CCn1cc(C(=O)O)c(=O)c2cc(F)c(N3CCN(C(=O)OCOC(=O)CCC(=O)NCCNC(=O)CCC(=O)Nc4cc5cc(O)c(O)cc5[n+]5c4NCC[C@H]5C(=O)N[C@H](CO)C(=O)N[C@@H](CCCN=C(N)N)C(=O)N[C@H](CO)C(=O)N[C@@](C)(CCCN(O)C=O)C(=O)N[C@H]4CCCCNC(=O)[C@H]([C@@H](C)O)NC(=O)[C@H]([C@@H](C)O)NC(=O)[C@H](CCCN(O)C=O)NC4=O)CC3)cc21 gave an MIC [1] of 4 µg/mL, an MIC [2] of 0.5 µg/mL and an MIC [3] of 2 µg/mL. For the same molecule, the MIC [4] was 16 µg/mL, the MIC [5] was 2 µg/mL and the MIC [6] was 2 µg/mL. For the same molecule, the MIC [7] was 0.5 µg/mL, the MIC [8] was 16 µg/mL and the MIC [9] was 16 µg/mL. It also gave an MIC [10] of 8 µg/mL, an MIC [11] of 8 µg/mL and an MIC [12] of 16 µg/mL. The MIC [13] was 4 µg/mL and the MIC [14] was 2 µg/mL.

Molecule C[C@H](O)[C@@H]1NC(=O)[C@H](CCCN(O)C=O)NC(=O)[C@@H](NC(=O)[C@](C)(CCCN(O)C=O)NC(=O)[C@@H](CO)NC(=O)[C@H](CCCN=C(N)N)NC(=O)[C@@H](CO)NC(=O)[C@@H]2CCNc3c(NC(=O)CCC(=O)NCCNC(=O)CCC(=O)OCOC(=O)N4CCN(c5cc6nc7c(cc6cc5F)c(=O)c(C(=O)O)cn7C)CC4)cc4cc(O)c(O)cc4[n+]32)CCCCNC(=O)[C@@H]([C@H](C)O)NC1=O has an MED [15] of 25 µg/mL.

Cn1cc(C(=O)O)c(=O)c2cc3cc(F)c(N4CCNCC4)cc3nc21 gave an MIC [1] of 16 µg/mL (≈ 44.9 µM), an MIC [2] of 32 µg/mL (≈ 89.8 µM) and an MIC [3] of 16 µg/mL (≈ 44.9 µM). The MIC [4] was 16 µg/mL (≈ 44.9 µM), the MIC [5] was 16 µg/mL (≈ 44.9 µM) and the MIC [6] was 8 µg/mL (≈ 22.4 µM). It also gave an MIC [7] of 64 µg/mL (≈ 180 µM), an MIC [8] of 32 µg/mL (≈ 89.8 µM) and an MIC [9] of 16 µg/mL (≈ 44.9 µM). It also gave an MIC [10] greater than 64 µg/mL, an MIC [11] of 8 µg/mL (≈ 22.4 µM) and an MIC [12] of 32 µg/mL (≈ 89.8 µM). For the same molecule, the MIC [13] was 16 µg/mL (≈ 44.9 µM), the MIC [14] was 4 µg/mL (≈ 11.2 µM) and the MED [15] was 4 µg/mL.

For C[C@H](O)[C@@H]1NC(=O)[C@H](CCCN(O)C=O)NC(=O)[C@@H](NC(=O)[C@](C)(CCCN(O)C=O)NC(=O)[C@@H](CO)NC(=O)[C@H](CCCN=C(N)N)NC(=O)[C@H](CO)NC(=O)[C@@H]2CCNc3c(NC(=O)CCC(=O)NCCNC(=O)CCC(=O)N4CCN(c5cc6nc7c(cc6cc5F)c(=O)c(C(=O)O)cn7C)CC4)cc4cc(O)c(O)cc4[n+]32)CCCCNC(=O)[C@@H]([C@H](C)O)NC1=O, the MED [15] was 25 µg/mL.

In the case of CCn1cc(C(=O)O)c(=O)c2cc(F)c(N3CCN(C(=O)OCOC(=O)CCC(=O)NCCNC(=O)CCC(=O)Nc4cc5cc(O)c(O)cc5[n+]5c4NCC[C@H]5C(=O)N[C@@H](CO)C(=O)N[C@@H](CCCN=C(N)N)C(=O)N[C@H](CO)C(=O)N[C@@](C)(CCCN(O)C=O)C(=O)N[C@H]4CCCCNC(=O)[C@@H]([C@H](C)O)NC(=O)[C@H]([C@H](C)O)NC(=O)[C@H](CCCN(O)C=O)NC4=O)CC3)cc21, the MED [15] is reported as 50 µg/mL.

Work on C[C@@H](O)[C@@H]1NC(=O)[C@H](CCCN(O)C=O)NC(=O)[C@@H](NC(=O)[C@](C)(CCCN(O)C=O)NC(=O)[C@@H](CO)NC(=O)[C@H](CCCN=C(N)N)NC(=O)[C@@H](CO)NC(=O)[C@@H]2CCNc3c(NC(=O)CCC(=O)NCCNC(=O)CCC(=O)OCOC(=O)N4CCN(c5cc6nc7c(cc6cc5F)c(=O)c(C(=O)O)cn7C)CC4)cc4cc(O)c(O)cc4[n+]32)CCCCNC(=O)[C@H]([C@@H](C)O)NC1=O [BENZONAPHTHYRIDONE BPL ADDUCT] yielded an MIC [1] of 16 µg/mL, an MIC [2] of 2 µg/mL and an MIC [3] of 1 µg/mL. For the same molecule, the MIC [4] was 8 µg/mL, the MIC [5] was 4 µg/mL and the MIC [6] was 8 µg/mL. The MIC [7] was 2 µg/mL, the MIC [8] was 32 µg/mL and the MIC [9] was 64 µg/mL. It also gave an MIC [10] of 32 µg/mL, an MIC [11] of 4 µg/mL and an MIC [12] of 32 µg/mL. It also gave an MIC [13] of 8 µg/mL and an MIC [14] of 1 µg/mL.

C[C@@H](O)[C@@H]1NC(=O)[C@H](CCCN(O)C=O)NC(=O)[C@@H](NC(=O)[C@](C)(CCCN(O)C=O)NC(=O)[C@@H](CO)NC(=O)[C@H](CCCN=C(N)N)NC(=O)[C@@H](CO)NC(=O)[C@@H]2CCNc3c(NC(=O)CCC(=O)NCCNC(=O)CCC(=O)N4CCN(c5cc6nc7c(cc6cc5F)c(=O)c(C(=O)O)cn7C)CC4)cc4cc(O)c(O)cc4[n+]32)CCCCNC(=O)[C@H]([C@@H](C)O)NC1=O gave an MIC [1] of 32 µg/mL, an MIC [3] of 8 µg/mL and an MIC [4] of 4 µg/mL. The MIC [6] was 16 µg/mL, the MIC [9] was greater than 64 µg/mL and the MIC [11] was 8 µg/mL. For the same molecule, the MIC [12] was 64 µg/mL and the MIC [14] was 8 µg/mL.

CCn1cc(C(=O)O)c(=O)c2cc(F)c(N3CCN(C(=O)CCC(=O)NCCNC(=O)CCC(=O)Nc4cc5cc(O)c(O)cc5[n+]5c4NCC[C@H]5C(=O)N[C@@H](CO)C(=O)N[C@@H](CCCN=C(N)N)C(=O)N[C@H](CO)C(=O)N[C@@](C)(CCCN(O)C=O)C(=O)N[C@H]4CCCCNC(=O)[C@@H]([C@H](C)O)NC(=O)[C@H]([C@H](C)O)NC(=O)[C@H](CCCN(O)C=O)NC4=O)CC3)cc21 showed an MED [15] of 50 µg/mL.

Work on CCn1cc(C(=O)O)c(=O)c2cc(F)c(N3CCN(C(=O)CCC(=O)NCCNC(=O)CCC(=O)Nc4cc5cc(O)c(O)cc5[n+]5c4NCC[C@H]5C(=O)N[C@H](CO)C(=O)N[C@@H](CCCN=C(N)N)C(=O)N[C@H](CO)C(=O)N[C@@](C)(CCCN(O)C=O)C(=O)N[C@H]4CCCCNC(=O)[C@H]([C@@H](C)O)NC(=O)[C@H]([C@@H](C)O)NC(=O)[C@H](CCCN(O)C=O)NC4=O)CC3)cc21 yielded an MIC [1] of 32 µg/mL, an MIC [3] of 4 µg/mL and an MIC [4] of 8 µg/mL. The MIC [6] was 8 µg/mL, the MIC [9] was greater than 64 µg/mL and the MIC [11] was 8 µg/mL. It also gave an MIC [12] of 32 µg/mL and an MIC [14] of 2 µg/mL.

CCn1cc(C(=O)O)c(=O)c2cc(F)c(N3CCNCC3)cc21 [NORFLOXACIN] showed an MIC [1] of 1 µg/mL (≈ 3.13 µM), an MIC [2] of 0.25 µg/mL (≈ 0.783 µM) and an MIC [3] of 0.03 µg/mL (≈ 0.0939 µM). It also gave an MIC [4] of 4 µg/mL (≈ 12.5 µM), an MIC [5] of 1 µg/mL (≈ 3.13 µM) and an MIC [6] of 0.25 µg/mL (≈ 0.783 µM). It also gave an MIC [7] of 0.25 µg/mL (≈ 0.783 µM), an MIC [8] of 4 µg/mL (≈ 12.5 µM) and an MIC [9] of 2 µg/mL (≈ 6.26 µM). It also gave an MIC [10] of 2 µg/mL (≈ 6.26 µM), an MIC [11] of 0.25 µg/mL (≈ 0.783 µM) and an MIC [12] of 8 µg/mL (≈ 25.1 µM). For the same molecule, the MIC [13] was 1 µg/mL (≈ 3.13 µM) and the MIC [14] was 0.06 µg/mL (≈ 0.188 µM).
